For series [1], the system named is HepG2. Put plainly: Cytotoxicity against human HepG2 cells assessed as effect on cell viability at 10 to 200 uM after 24 hrs by MTT assay. Type of series: cell-based. The settings on record: hepg2, 24 h. The method in brief: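 HepG2 cells grown in MEM with 10% FBS (37 °C, 5% CO2) and seeded at 1 × 10^4. After overnight culture, doxorubicin 10–200 μM for 24 h. MTT added for 3 h, crystals dissolved, OD 570 nm. Viability is % of control ± SEM, three independent experiments.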

Series [2] has as its system Mus musculus. Put plainly: Anticonvulsant activity in mouse assessed as current strength required to induce tonic hind-limb extension in 50% of the animals at 10 mg/kg, ip by maximal electroshock seizure threshold test (reference value: 6.05 to 8.13 mA). It counts as functional. (In general: The maximal electroshock test induces tonic seizures with an electrical stimulus.)

Series [3] has as its system Mus musculus. Put plainly: Toxicity in mouse at 25 mg/kg, ip measured during maximal electroshock seizure test. It counts as organism-based. The settings on record: in vivo.
A short description of series [4]: Cytotoxicity against mouse CRL-2541 cells assessed as effect on cell viability at 10 to 250 uM after 24 hrs by MTT assay. It counts as cell-based.
Series [5] has as its system Mus musculus. The series is described as follows: Anticonvulsant activity in mouse assessed as protection against subcutaneous pentylenetetrazole-induced seizures at 100 mg/kg, ip measured for 30 mins post pentylenetetrazole challenge at 0.5 hrs after compound dosing relative to control. Type of series: functional.
In series [6] the test system is Mus musculus. Put plainly: Anticonvulsant activity in mouse assessed as protection against maximal electroshock-induced seizures at 100 mg/kg, ip. It counts as functional, organism-based. The method in brief:
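Mice dosed ip; maximal seizures induced by auricular electroshock (25 mA, 500 V, 50 Hz, 0.2 s). Endpoint: hind-limb tonic extension; animals without it scored protected. Read-out is number protected over number tested.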

Series [7] concerns Mus musculus. The series is described as follows: Toxicity in mouse at 100 mg/kg, ip measured during maximal electroshock seizure test. It counts as organism-based. As to conditions: in vivo.
The test system of series [8] is Mus musculus. The series is described as follows: Analgesic activity in mouse assessed as time of paw licking during phase 1 at 27 mg/kg, ip measured for 5 mins by formalin test (reference value: 43.89 +/- 6.64 secs). It counts as functional. The method in brief:
(§1)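 Formalin test in mice: 20 μL of 5% formalin injected intraplantarly into the right hind paw. Each mouse was observed alone in a glass beaker for 30 min. Time (s) spent licking or biting the injected paw was recorded at 0–5 min (acute phase) and 15–30 min (inflammatory phase).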

Series [9] deals with HepG2. Put plainly: Cytotoxicity against human HepG2 cells assessed as effect on cell viability at 10 to 250 uM after 24 hrs by MTT assay. Type of series: cell-based. The settings on record: hepg2, 24 h. The method in brief:
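HepG2 cells grown in MEM with 10% FBS (37 °C, 5% CO2) and seeded at 1 × 10^4. After overnight culture, exposed to 10–250 μM for 24 h. MTT for 3 h, formazan dissolved, OD 570 nm. Viability is % of control ± SEM from three independent experiments.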
(Tetrazolium assays rely on reduction of a dye to a coloured formazan, in cell work by metabolically active cells.)

The test system of series [10] is Mus musculus. Put plainly: Anticonvulsant activity in mouse assessed as protection against subcutaneous pentylenetetrazole-induced seizures by measuring latency time of tonic seizures at 30 mg/kg, ip measured for 30 mins post pentylenetetrazole challenge at 0.5 hrs after compound dosing (reference value: 562.8 to 614.9 secs). Type of series: functional.
Series [11] deals with Mus musculus. Put plainly: Toxicity in mouse at 30 mg/kg, ip measured during maximal electroshock seizure test. It counts as organism-based. The settings on record: in vivo.
Series [12] in a line: Protection index, ratio of TD50 for neurotoxicity in ip dosed mouse by rotarod test to ED50 for anticonvulsant activity in mouse by maximal electroshock seizure test. It counts as toxicity, organism-based. The settings on record: in vivo, read-out: Ratio TD50/ED50.
The test system of series [13] is Mus musculus. Put plainly: Anticonvulsant activity in mouse assessed as protection against subcutaneous pentylenetetrazole-induced seizures at 30 mg/kg, ip measured for 30 mins post pentylenetetrazole challenge at 0.5 hrs after compound dosing relative to control. Type of series: functional.
Series [14] deals with Mus musculus. The series is described as follows: Neurotoxicity in mouse assessed as motor impairment by measuring time of escaping from chimney at 27 mg/kg, ip measured for 60 secs (reference value: 8.87 +/- 1.79 secs). Type of series: toxicity, organism-based. The settings on record: in vivo, 1 min. The method in brief: (§2)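 Mice dosed ip; trained, selected animals placed in a horizontal tube 25 cm long and 2.5 cm in diameter, then tube reversed so mice must climb out backward. Read-outs: escape time (s) ± SEM and % animals losing coordination versus control. Unpaired t test.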

Series [15] deals with Mus musculus. The series is described as follows: Analgesic activity in mouse assessed as decrease in time of paw licking during phase 2 at 27 mg/kg, ip measured for 15 to 30 mins by formalin test relative to control. Type of series: functional. Also on record: scale not given: the % may be the effect or the level left. The method in brief: as §1
The test system of series [16] is Mus musculus. The series is described as follows: Neurotoxicity in mouse assessed as motor impairment by measuring loss of coordination at 27 mg/kg, ip measured for 60 secs by chimney test relative to control. As to conditions: in vivo, 1 min. Type of series: toxicity, organism-based. Summed up: as §2
Series [17] has as its system HepG2. The series is described as follows: Cytotoxicity against human HepG2 cells assessed as effect on cell viability at 10 to 250 uM after 24 hrs by neutral red assay. It counts as cell-based. The settings on record: hepg2, 24 h. The method in brief: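 HepG2 cells seeded at 5 × 10^4 per well, then after 24 h given medium with 10–250 μM for 24 h. Viability by neutral red staining, OD 570 nm. Results are % of control ± SEM, three independent experiments.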

In series [18] the test system is Mus musculus. Put plainly: Toxicity in mouse assessed as effect on spontaneous activity at 27 mg/kg, ip measured for 30 mins by photoresistor actometer relative to control. It counts as organism-based. The settings on record: in vivo, 0.5 h. Summed up: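 Mice dosed ip; locomotor activity by photoresistor actometers counting light-beam interruptions. Each mouse was habituated 30 min in a cage, then crossings were counted over a 30 min session. Data are mean ± SEM and % change vs control; unpaired t test.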

Series [19] has as its system Mus musculus. The series is described as follows: Anticonvulsant activity in mouse assessed as protection against subcutaneous pentylenetetrazole-induced seizures by measuring latency time of tonic seizures at 100 mg/kg, ip measured for 30 mins post pentylenetetrazole challenge at 0.5 hrs after compound dosing (reference value: 562.8 to 614.9 secs). Type of series: functional.

Series [20] in a line: Neurotoxicity in ip dosed mouse assessed as motor impairment measured for one min by rotarod test. Type of series: toxicity, organism-based. As to conditions: in vivo. Summed up: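 Mice trained on an accelerating rotarod, then tested at least 24 h later after ip pretreatment, on a rod turning at 10 rpm. Neurotoxicity was scored as failure to stay on the rod for one minute. Read-out is mice impaired over mice tested.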

Series [21] deals with Mus musculus. The series is described as follows: Anticonvulsant activity in mouse assessed as increase in electroconvulsive threshold at 10 mg/kg, ip by maximal electroshock seizure threshold test relative to control. Type of series: functional.
Series [22] deals with Mus musculus. The series is described as follows: Anticonvulsant activity in ip dosed mouse assessed as protection against maximal electroshock-induced seizures. Type of series: functional. Summed up:
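Mice were dosed ip. Maximal seizures were induced by auricular electrodes (25 mA, 500 V, 50 Hz, 0.2 s). Absence of hind-limb tonic extension counted as protection. […] Motor impairment was scored on a 10 rpm rotarod, giving TD50 the same way.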

The test system of series [23] is Mus musculus. Put plainly: Anticonvulsant activity in mouse assessed as protection against subcutaneous pentylenetetrazole-induced seizures at 50 mg/kg, ip measured for 30 mins post pentylenetetrazole challenge at 0.5 hrs after compound dosing relative to control. Type of series: functional.
Series [24] can be described thus: Neurotoxicity in ip dosed mouse assessed as motor impairment measured after 15 mins by rotarod test. The settings on record: in vivo. (Falling from the rotarod earlier than controls is read as motor impairment.)

Data on four molecules can be found in ChEMBL document CHEMBL4261484, “Design, synthesis and anticonvulsant-analgesic activity of new N-[(phenoxy)alkyl]- and N-[(phenoxy)ethoxyethyl]aminoalkanols” (Medchemcomm, 2017).

Activity calls are given as the source filed them. A value given as a limit tells only on which side of the number the result lay.

`COc1cccc2c1C(=O)c1c(O)c3c(c(O)c1C2=O)C[C@@](O)(C(=O)CO)C[C@@H]3O[C@H]1C[C@H](N)[C@H](O)[C@H](C)O1` [DOXORUBICIN]: the Activity entry with HepG2 [1] is “Toxic”.
One may read the TD50 as the 50% point of the dose-response relation for the toxic effect studied. In general, ED50 refers to the dose at which the effect has come halfway, by size or by number of responders. `Cc1ccc(OCCOCCNC(C)CO)c(C)c1` (racemic): the Activity in the series with Mus musculus [2] is reported as 6.76 mA; in the series on Mus musculus [3], “Non-Toxic”; in series [4] it was “Non-Toxic”; in the series with Mus musculus [5] it was 117.23%; with Mus musculus [7], “Non-Toxic”; in the series on HepG2 [9], “Non-Toxic”. Besides, the Activity result in the series with Mus musculus [11] is on record as “Non-Toxic”; with Mus musculus [13], 2.31%; in the series on Mus musculus [15], 83.41%; with Mus musculus [16], 0%; with HepG2 [17], “Non-Toxic”; in the series on Mus musculus [18], 68.92%. Also, in the series with Mus musculus [6], the result was Active. For the same molecule, the Time in the series on Mus musculus [8] was 67.25 s; in the series on Mus musculus [10], 575.8 s; in the series on Mus musculus [14] it was 6 s; in the series with Mus musculus [19], 1269 s. Also, the selectivity ratio in series [12] is 4.02. Further, in [20], the TD50 at 1 min amounted to 109 mg/kg. For the same molecule, the outcome in the series on Mus musculus [21] was inactive. The ED50 in the series on Mus musculus [22] came out at 27.1 mg/kg.
Turning to `CCC1(C)CC(=O)NC1=O` (stereo not drawn) [ETHOSUXIMIDE], the values for the Activity in the series with Mus musculus [5] and in the series on Mus musculus [23] were 139.06% and 123.94%, respectively. For the same molecule, in the series on Mus musculus [19], the Time is reported as 1470 s.
For the molecule `COC[C@@H](NC(C)=O)C(=O)NCc1ccccc1` [LACOSAMIDE], the Activity in the series with Mus musculus [2] is recorded as over 25 mA; in the series with Mus musculus [21] it was over 413.22%. Also, the TD50 at 0.25 h in series [24] stood at 42.5 mg/kg.
